GSTO1 counter – inhibitors of recombinant GSTO1, primary screen, counter-screen for RBBP9 inhibitor project, biochemical, fluorescence polarization | Glutathione S-transferase omega-1 (Homo sapiens), P78417 | activity-based probe fluorescence polarization | inhibition, % at 5.96 µM | 300,000 compounds, 1.1% hits | AID 1974, 2009;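 active = inhibition above the campaign mean inhibition plus 3 SD, cut at about 35% in these data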;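 note: 0% = GSTO1-1 with DMSO and 100% = wells lacking GSTO1-1 enzyme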
SIAE inh – human SIAE inhibitors, primary screen, biochemical, fluorescence polarization, FP-Rh probe, 1536-well HTS | Sialate O-acetylesterase (Homo sapiens), Q9HAT2 | SIAE FP-Rh probe binding | inhibition, % at 9.66 µM | 370,000 compounds, 0.69% hits;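 active = inhibition above a cutoff: mean of compounds within the control limits plus 3 SD of those, cut at about 17% in these data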;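 note: 0% = plate median of compound wells and 100% = probe without SIAE protein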
PAD4 inh – human PAD4 inhibitors, primary screen, biochemical, fluorescence polarization, 1536-well format; Protein-arginine deiminase type-4 (Homo sapiens), Q9UM07; recombinant PAD4, RCA probe fluorescence polarization; inhibition, % at 6.36 µM; 330,000 compounds, 0.41% hits; AID 485272, 2010;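 active = percent inhibition above a cutoff equal to the mean of all tested compounds plus 3 SD, cut at about 15% in these data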;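 note: 0% = PAD4 with RCA probe and DMSO and 100% = probe without PAD4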
Target sequence (Q9UM07 whole entry, looked up): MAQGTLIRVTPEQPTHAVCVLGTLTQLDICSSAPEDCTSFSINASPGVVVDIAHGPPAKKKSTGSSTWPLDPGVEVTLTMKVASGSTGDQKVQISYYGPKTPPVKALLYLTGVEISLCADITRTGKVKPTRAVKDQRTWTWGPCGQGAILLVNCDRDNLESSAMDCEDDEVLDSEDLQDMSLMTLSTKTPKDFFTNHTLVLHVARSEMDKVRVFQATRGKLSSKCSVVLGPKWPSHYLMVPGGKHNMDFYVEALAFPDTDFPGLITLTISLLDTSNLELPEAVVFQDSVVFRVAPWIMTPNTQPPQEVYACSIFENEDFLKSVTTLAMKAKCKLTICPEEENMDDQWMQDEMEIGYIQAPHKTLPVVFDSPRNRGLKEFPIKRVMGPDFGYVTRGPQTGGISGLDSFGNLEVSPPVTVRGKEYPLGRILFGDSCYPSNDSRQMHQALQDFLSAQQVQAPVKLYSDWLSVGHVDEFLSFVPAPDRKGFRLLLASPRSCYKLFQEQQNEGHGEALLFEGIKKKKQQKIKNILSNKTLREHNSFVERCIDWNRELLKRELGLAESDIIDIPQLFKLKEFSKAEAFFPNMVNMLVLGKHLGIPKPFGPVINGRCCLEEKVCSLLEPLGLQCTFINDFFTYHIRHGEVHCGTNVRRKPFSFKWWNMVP
TDP2 inh – human TDP2 enzyme inhibitors, primary screen, biochemical, epi absorbance, recombinant enzyme | Tyrosyl-DNA phosphodiesterase 2 (Homo sapiens), O95551 | T5PNP hydrolysis, p-nitrophenol absorbance 415 nm | inhibition, % at 12.8 µM | 370,000 compounds, 0.34% hits | AID 720702, 2013;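 active = inhibition above the mean of all tested compounds plus 3 SD, set per campaign, cut at about 25% in these data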;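 note: 0% = DMSO with enzyme and 100% = buffer with substrate but no TDP2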
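Incubation: 2 h at 37 °C; Test system: recombinant human TDP2; Quantity: enzyme 120 nM; Read-out basis: percent inhibition; Medium: 50 mM Tris-HCl pH 7.5 with Mg2+, KCl, DTT, BSA; Repeats: single replicate; Compound: 12.8 µM single point, 1% DMSO; Signal: epi absorbance; Reagent: 5 mM T5PNP chromogenic substrate; Benchmarks: no-enzyme high, DMSO-plus-enzyme low.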
TCR CD3 inh – inhibitors of human TCR-CD3 interaction, primary screen, biochemical, fluorescence, TAMRA-labeled TCR probe. T-cell receptor (TCR). inhibition, % at 9.4 µM. 360,000 compounds, 0.37% hits. AID 651800, 2012; in the data active = inhibition above about 19%;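 note: recombinant mutant TCR 2C K166C tagged with TAMRA read by polarization; 0% = receptor in buffer alone and 100% = receptor with positive control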
Apaf-1 inh – inhibitors of human Apaf-1 apoptosome, primary screen, biochemical, DEVD-Rh110 fluorescence, uHTS; Apoptotic protease-activating factor 1 (Homo sapiens), O14727; reconstituted apoptosome caspase-3 activity; inhibition, % at 20 µM; 330,000 compounds, 0.71% hits; active = inhibition of at least 40% at 20 µM;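 note: plate controls were DMSO wells for no effect and DEVD-CHO caspase inhibitor wells for full effect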
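System: reconstituted apoptosome with Apaf-1, cytochrome c, caspase-9, procaspase-3, dATP; Signal: Rh110 fluorescence intensity; Schedule: 30 min compound preincubation, 50 min activation, room temperature; Reagent: cytochrome c trigger plus (Z-DEVD)2-Rh110 caspase-3 substrate.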
SIAE inh conf – human SIAE inhibitors, retest, confirmation, biochemical, fluorescence polarization, FP-Rh probe, triplicate; shares compounds with SIAE inh; SIAE FP-Rh activity-based probe; 2,300 compounds, 13% hits; AID 1117263, 2014; inhibition, % at 9.66 µM;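 active = mean inhibition of the replicates above the hit cutoff set in the primary screen, cut at about 17% in these data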;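 note: 0% = SIAE with DMSO and probe and 100% = probe without SIAE; inhibitors lower polarization as more probe stays unbound to SIAE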
* hit, by the source's call. Rows were chosen to be rich in hits. Some 2.4% of all compounds tested hit in one or more screens of this group.

How did O=C(N/N=C/C=C/c1ccco1)c1cccc([N+](=O)[O-])c1 do in these assays?
GSTO1 counter: 7; SIAE inh: 17*; PAD4 inh: 1; TDP2 inh: 4; TCR CD3 inh: 3; Apaf-1 inh: 11; SIAE inh conf: -6

How did O=C(NNc1nc2ccccc2o1)c1ccccc1 do in these assays?
GSTO1 counter: -4; SIAE inh: 18*; PAD4 inh: 2; TDP2 inh: 0; TCR CD3 inh: 7; Apaf-1 inh: -4; SIAE inh conf: 0

Results for CCN1CCCC1CNC(=O)C(=O)NC(C)c1ccccc1 (stereo not given) ?
GSTO1 counter: 6; SIAE inh: 19*; PAD4 inh: -1; TDP2 inh: 8; TCR CD3 inh: 5; Apaf-1 inh: -11; SIAE inh conf: -2

How did C=CCn1c(C)nnc1SCC(=O)N1c2ccccc2NC(=O)C1(C)C do in these assays?
SIAE inh: 18*; TDP2 inh: 7; TCR CD3 inh: 0; SIAE inh conf: -8

How did O=C(O)C1=C[C@@H](c2csc3ccccc23)C[C@@H](OCc2ccc(CO)cc2)O1 do in these assays?
GSTO1 counter: 10; SIAE inh: 22*; PAD4 inh: -1; TDP2 inh: 0; TCR CD3 inh: 5; Apaf-1 inh: 0; SIAE inh conf: -1

How did Cc1cc(C)c2c(N)c(C(=O)NN3CC(=O)N(c4ccccc4F)CC3=O)sc2n1 do in these assays?
GSTO1 counter: -2; SIAE inh: -1; PAD4 inh: -2; TDP2 inh: -1; TCR CD3 inh: -3; Apaf-1 inh: 1

How did CSc1nnc(C)c(/C=C/NOCc2ccc(Cl)cc2)n1 do in these assays?
GSTO1 counter: 4; SIAE inh: 18*; PAD4 inh: -6; TDP2 inh: 6; TCR CD3 inh: 8; Apaf-1 inh: 3; SIAE inh conf: 0

Results for COc1cc(CC(=O)N2CCc3ccccc32)cc(OC)c1OC ?
GSTO1 counter: 4; SIAE inh: -1; PAD4 inh: -1; TDP2 inh: 2; TCR CD3 inh: -1; Apaf-1 inh: -1

How did C=CCn1c(SCC(=O)Nc2c(C)n(C)n(-c3ccccc3)c2=O)nnc1-c1cccnc1 do in these assays?
SIAE inh: 2; PAD4 inh: -2; TDP2 inh: -11; TCR CD3 inh: -4; Apaf-1 inh: -5

Results for Cc1ccc(S(=O)(=O)N2CCOC23CCN(S(=O)(=O)c2cccs2)CC3)cc1 ?
GSTO1 counter: 5; SIAE inh: 18*; PAD4 inh: 0; TDP2 inh: -5; TCR CD3 inh: -5; Apaf-1 inh: 13; SIAE inh conf: 4

How did CCOC(=O)Cn1nnnc1C(C(C)C)N(Cc1cc2c(C)cc(C)cc2[nH]c1=O)C1CCCC1 (stereo not given) do in these assays?
GSTO1 counter: 4; SIAE inh: 1; PAD4 inh: -4; TDP2 inh: -6; TCR CD3 inh: -5; Apaf-1 inh: 26

How did O=C(COc1ccccc1)Nc1ccc2[nH]c(=O)[nH]c2c1 do in these assays?
GSTO1 counter: -7; SIAE inh: 8; PAD4 inh: -2; TDP2 inh: 9; TCR CD3 inh: 8; Apaf-1 inh: -13

What do the screens show for `CCCCC(=O)NCCNC(=O)c1cc(OCC(F)(F)F)ccc1OCC(F)(F)F`?
GSTO1 counter: 1; SIAE inh: 26*; PAD4 inh: -5; TDP2 inh: 3; TCR CD3 inh: -6; Apaf-1 inh: -2; SIAE inh conf: 4

Compound activity: PubChem, several laboratories
